In ChEMBL document CHEMBL3621160, “Pseudosaccharin amines as potent and selective KV1.5 blockers” (Bioorg Med Chem Lett, 2015):

Columns and labels:
[1] = target: L-type calcium channel, benzothiazepine binding site (Rattus norvegicus, UniProt P22002+P27732+Q02485); experiment: Inhibition of rat L-type calcium channel benzothiazepine binding site at 10 uM relative to control
Summary of the method: (§1)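 Screening panel of over 37 receptors and enzymes relevant to cardiovascular effects or toxicity. Each target was tested at a single concentration of 10 µM, with % activity reported.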

[2] = Cmax in rat at 2 mg/kg administered as intra-arterial infusion for 10 mins and 5 mg/kg, po; assay type: ADME, organism-based; set-up: route oral; conditions: in vivo
Summary of the method: (§2)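 Rats (3 per compound) received intra-arterial infusion over 10 min or oral gavage. Vehicle for both routes was 40% PEG 400, 40% water and 20% ethanol. Values are means of 3 animals.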

[3] = system: Oryctolagus cuniculus; experiment: Toxicity in rabbit assessed as increase in blood pressure at 0.3 to 3 mg/kg; assay type: organism-based; conditions: in vivo
Summary of the method: (§3)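 Rabbits were dosed at 0.3, 1.0 and 3.0 mg/Kg. Effective refractory period was measured in atrium and ventricle, and blood pressure was recorded. The plasma concentration giving 20% atrial ERP prolongation (EC20) was calculated.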

[4] = target: Phosphodiesterase 4 (Homo sapiens) (UniProt P27815+Q08499+Q07343+Q08493); experiment: Inhibition of human PDE4 at 10 uM relative to control; assay type: protein assay; summary of the method: as §1
[5] = organism: Rattus norvegicus; experiment: Inhibition of rat opioid receptor at 10 uM relative to control
Summary of the method: (§4)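 Single-concentration screen at 10 µM across a panel of over 37 receptors and enzymes linked to cardiovascular effects or toxicity. Read-out is percent activity.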

[6] = target: Adrenergic receptor alpha-2 (Rattus norvegicus) (UniProt P22086+P19328+P22909); experiment: Inhibition of rat alpha-2 adrenergic receptor at 10 uM relative to control; summary of the method: as §1
[7] = target: D(1A) dopamine receptor (Homo sapiens) (UniProt P21728); experiment: Inhibition of human dopamine D1 receptor at 10 uM relative to control; summary of the method: as §1
D(1A) dopamine receptor (Homo sapiens), sequence (P21728 whole entry): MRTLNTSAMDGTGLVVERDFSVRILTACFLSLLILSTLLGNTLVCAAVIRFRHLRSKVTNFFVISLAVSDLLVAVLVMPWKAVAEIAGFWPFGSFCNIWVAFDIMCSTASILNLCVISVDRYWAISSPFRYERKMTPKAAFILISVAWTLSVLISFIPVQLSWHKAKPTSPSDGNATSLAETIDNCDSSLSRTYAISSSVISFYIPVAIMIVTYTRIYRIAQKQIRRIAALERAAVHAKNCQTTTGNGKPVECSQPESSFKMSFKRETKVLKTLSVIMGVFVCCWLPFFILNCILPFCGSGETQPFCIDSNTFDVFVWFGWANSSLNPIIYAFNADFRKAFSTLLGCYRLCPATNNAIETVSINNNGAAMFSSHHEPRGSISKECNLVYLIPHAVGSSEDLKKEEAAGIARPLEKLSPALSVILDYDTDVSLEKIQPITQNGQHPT

[8] = target: MAO-B (Homo sapiens, UniProt P27338); experiment: Inhibition of human MAOB at 10 uM relative to control; summary of the method: as §1
MAO-B, sequence (P27338 whole entry, the tested form may be a part): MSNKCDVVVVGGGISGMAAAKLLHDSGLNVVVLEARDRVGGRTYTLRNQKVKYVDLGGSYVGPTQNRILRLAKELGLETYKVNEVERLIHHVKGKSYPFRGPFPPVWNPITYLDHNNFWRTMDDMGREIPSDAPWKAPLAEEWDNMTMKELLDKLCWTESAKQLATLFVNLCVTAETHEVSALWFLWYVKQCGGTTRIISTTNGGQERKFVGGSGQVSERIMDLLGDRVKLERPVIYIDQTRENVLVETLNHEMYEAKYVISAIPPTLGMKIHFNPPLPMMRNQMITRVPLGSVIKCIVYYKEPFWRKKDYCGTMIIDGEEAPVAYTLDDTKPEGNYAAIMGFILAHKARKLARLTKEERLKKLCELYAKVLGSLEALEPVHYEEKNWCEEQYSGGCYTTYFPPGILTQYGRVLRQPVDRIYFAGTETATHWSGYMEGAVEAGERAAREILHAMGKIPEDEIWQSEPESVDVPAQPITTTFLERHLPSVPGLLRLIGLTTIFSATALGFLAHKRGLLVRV

[9] = Clearance in rat at 2 mg/kg administered as intra-arterial infusion for 10 mins and 5 mg/kg, po; assay type: ADME, organism-based; conditions: in vivo, iv; summary of the method: as §2
[10] = organism: Homo sapiens; experiment: Inhibition of human nicotinic acetylcholine receptor at 10 uM relative to control; summary of the method: as §4
[11] = target: Sodium-dependent noradrenaline transporter (Homo sapiens) (UniProt P23975); experiment: Inhibition of human NET at 10 uM relative to control; summary of the method: as §1
Sodium-dependent noradrenaline transporter (Homo sapiens), sequence (P23975 whole entry): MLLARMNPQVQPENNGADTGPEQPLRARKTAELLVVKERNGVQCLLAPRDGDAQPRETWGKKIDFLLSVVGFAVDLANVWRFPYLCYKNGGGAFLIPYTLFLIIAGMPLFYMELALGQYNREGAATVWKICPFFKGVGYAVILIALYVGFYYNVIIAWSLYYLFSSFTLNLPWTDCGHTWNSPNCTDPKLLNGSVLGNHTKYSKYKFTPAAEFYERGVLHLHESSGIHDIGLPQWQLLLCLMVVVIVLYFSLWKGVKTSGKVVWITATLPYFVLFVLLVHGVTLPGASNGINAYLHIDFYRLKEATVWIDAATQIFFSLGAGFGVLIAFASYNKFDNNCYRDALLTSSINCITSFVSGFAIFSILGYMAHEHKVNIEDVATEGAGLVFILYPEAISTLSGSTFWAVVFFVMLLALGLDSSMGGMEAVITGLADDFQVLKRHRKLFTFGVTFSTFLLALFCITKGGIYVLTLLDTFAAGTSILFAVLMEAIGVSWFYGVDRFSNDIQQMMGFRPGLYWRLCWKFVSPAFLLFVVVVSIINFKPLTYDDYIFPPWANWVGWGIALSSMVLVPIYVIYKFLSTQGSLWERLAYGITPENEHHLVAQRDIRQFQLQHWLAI

[12] = organism: Rattus norvegicus; experiment: Inhibition of rat L-type calcium channel dihydropyridine binding site at 10 uM relative to control; summary of the method: as §4
[13] = target: Progesterone receptor (Homo sapiens) (UniProt P06401); experiment: Inhibition of human progesterone B receptor at 10 uM relative to control; summary of the method: as §1
[14] = organism: Rattus norvegicus; experiment: Inhibition of rat GABAA central-type benzodiazepine receptor at 10 uM relative to control; summary of the method: as §4
[15] = target: Histamine H1 receptor (Homo sapiens) (UniProt P35367); experiment: Inhibition of human histamine H1 receptor at 10 uM relative to control; summary of the method: as §1
Histamine H1 receptor (Homo sapiens), sequence (P35367 whole entry): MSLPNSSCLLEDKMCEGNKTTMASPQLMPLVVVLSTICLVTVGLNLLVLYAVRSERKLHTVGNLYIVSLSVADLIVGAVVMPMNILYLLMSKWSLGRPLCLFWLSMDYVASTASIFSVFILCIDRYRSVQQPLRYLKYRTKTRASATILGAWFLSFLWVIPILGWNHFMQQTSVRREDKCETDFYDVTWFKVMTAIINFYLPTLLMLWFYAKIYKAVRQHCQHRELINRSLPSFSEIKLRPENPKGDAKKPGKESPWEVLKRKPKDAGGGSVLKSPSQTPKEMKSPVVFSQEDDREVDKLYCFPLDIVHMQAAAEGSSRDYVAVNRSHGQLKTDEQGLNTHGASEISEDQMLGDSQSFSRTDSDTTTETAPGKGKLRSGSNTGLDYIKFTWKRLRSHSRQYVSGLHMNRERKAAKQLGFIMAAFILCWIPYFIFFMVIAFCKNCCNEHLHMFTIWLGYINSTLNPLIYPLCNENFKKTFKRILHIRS

[16] = target: Estrogen receptor (Homo sapiens) (UniProt P03372); experiment: Inhibition of human ER-alpha at 10 uM relative to control; summary of the method: as §1
Estrogen receptor (Homo sapiens), sequence (P03372 whole entry): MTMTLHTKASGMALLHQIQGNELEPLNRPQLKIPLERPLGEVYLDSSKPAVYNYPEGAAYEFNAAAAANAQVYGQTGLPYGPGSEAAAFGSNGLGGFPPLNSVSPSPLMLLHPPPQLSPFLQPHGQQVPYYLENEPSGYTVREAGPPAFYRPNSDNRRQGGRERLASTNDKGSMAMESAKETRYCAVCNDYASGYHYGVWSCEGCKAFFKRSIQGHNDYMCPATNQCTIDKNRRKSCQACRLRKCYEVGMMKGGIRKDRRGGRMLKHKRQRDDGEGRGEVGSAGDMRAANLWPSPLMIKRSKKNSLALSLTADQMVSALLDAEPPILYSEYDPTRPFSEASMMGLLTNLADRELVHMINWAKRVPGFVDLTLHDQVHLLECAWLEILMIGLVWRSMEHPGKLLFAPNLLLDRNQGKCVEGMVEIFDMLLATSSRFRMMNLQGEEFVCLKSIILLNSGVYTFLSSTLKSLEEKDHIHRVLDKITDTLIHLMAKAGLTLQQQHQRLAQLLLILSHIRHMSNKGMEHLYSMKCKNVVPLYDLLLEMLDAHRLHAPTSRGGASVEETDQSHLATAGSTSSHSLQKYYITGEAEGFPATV

[17] = organism: Rattus norvegicus; experiment: Inhibition of rat choline transporter at 10 uM relative to control; summary of the method: as §4
[18] = AUC in rat at 5 mg/kg, po; assay type: ADME, organism-based; conditions: in vivo; summary of the method: as §2
[19] = target: Mu-type opioid receptor (Homo sapiens) (UniProt P35372); experiment: Inhibition of human mu opioid receptor at 10 uM relative to control; summary of the method: as §1
[20] = organism: Homo sapiens; experiment: Inhibition of calcium channel (unknown origin) at 10 uM relative to control
Summary of the method: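 Calcium (ICa) and sodium (INa) currents were measured as percent inhibition at a single concentration of 10 µM. Values are means of 2-4 experiments.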

[21] = organism: Oryctolagus cuniculus; experiment: Induction of […] effective refractory period prolongation in rabbit; assay type: functional; summary of the method: as §3
[22] = organism: Rattus norvegicus; experiment: Inhibition of rat muscarinic acetylcholine receptor at 10 uM relative to control; summary of the method: as §4
[23] = organism: Rattus norvegicus; experiment: Inhibition of rat N-methyl D-aspartate receptor phencyclidine binding site at 10 uM relative to control; summary of the method: as §4
[24] = target: MAO-A (Homo sapiens, UniProt P21397); experiment: Inhibition of human MAOA at 10 uM relative to control; summary of the method: as §1
[25] = Volume of distribution at steady state in rat at 2 mg/kg administered as intra-arterial infusion for 10 mins and 5 mg/kg, po; assay type: ADME, organism-based; conditions: in vivo, read-out: Vdss
Summary of the method: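 Rat PK: 2.0 mg/kg by intra-arterial infusion over 10 min and 5.0 mg/kg by oral gavage, vehicle 40% PEG 400, 40% water, 20% ethanol for both routes; Vss from 3 animals, reported as mean.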

[26] = Metabolic stability in mouse liver microsomes assessed as compound remaining at 3 uM after 10 mins; assay type: ADME; conditions: read-out: Stability
Summary of the method: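 Parent compound at 3 µM was incubated 10 min in human, rat or mouse liver microsomes with appropriate co-factors. Read-out is percent of parent remaining.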

[27] = target: Protein kinase C (PKC) (Rattus norvegicus) (UniProt P05696+P68403+P09216+P63319+P09215+Q64617+Q9WTQ0+P09217); experiment: Inhibition of rat PKC at 10 uM relative to control; summary of the method: as §1
[28] = target: Phosphodiesterase 3 (Homo sapiens) (UniProt Q14432+Q13370); experiment: Inhibition of human PDE3 at 10 uM relative to control; assay type: protein assay
[29] = target: hERG (KCNH2) (Homo sapiens, UniProt Q12809); experiment: Inhibition of human ERG at 10 uM relative to control; summary of the method: as §1
hERG (KCNH2), sequence (Q12809 whole entry): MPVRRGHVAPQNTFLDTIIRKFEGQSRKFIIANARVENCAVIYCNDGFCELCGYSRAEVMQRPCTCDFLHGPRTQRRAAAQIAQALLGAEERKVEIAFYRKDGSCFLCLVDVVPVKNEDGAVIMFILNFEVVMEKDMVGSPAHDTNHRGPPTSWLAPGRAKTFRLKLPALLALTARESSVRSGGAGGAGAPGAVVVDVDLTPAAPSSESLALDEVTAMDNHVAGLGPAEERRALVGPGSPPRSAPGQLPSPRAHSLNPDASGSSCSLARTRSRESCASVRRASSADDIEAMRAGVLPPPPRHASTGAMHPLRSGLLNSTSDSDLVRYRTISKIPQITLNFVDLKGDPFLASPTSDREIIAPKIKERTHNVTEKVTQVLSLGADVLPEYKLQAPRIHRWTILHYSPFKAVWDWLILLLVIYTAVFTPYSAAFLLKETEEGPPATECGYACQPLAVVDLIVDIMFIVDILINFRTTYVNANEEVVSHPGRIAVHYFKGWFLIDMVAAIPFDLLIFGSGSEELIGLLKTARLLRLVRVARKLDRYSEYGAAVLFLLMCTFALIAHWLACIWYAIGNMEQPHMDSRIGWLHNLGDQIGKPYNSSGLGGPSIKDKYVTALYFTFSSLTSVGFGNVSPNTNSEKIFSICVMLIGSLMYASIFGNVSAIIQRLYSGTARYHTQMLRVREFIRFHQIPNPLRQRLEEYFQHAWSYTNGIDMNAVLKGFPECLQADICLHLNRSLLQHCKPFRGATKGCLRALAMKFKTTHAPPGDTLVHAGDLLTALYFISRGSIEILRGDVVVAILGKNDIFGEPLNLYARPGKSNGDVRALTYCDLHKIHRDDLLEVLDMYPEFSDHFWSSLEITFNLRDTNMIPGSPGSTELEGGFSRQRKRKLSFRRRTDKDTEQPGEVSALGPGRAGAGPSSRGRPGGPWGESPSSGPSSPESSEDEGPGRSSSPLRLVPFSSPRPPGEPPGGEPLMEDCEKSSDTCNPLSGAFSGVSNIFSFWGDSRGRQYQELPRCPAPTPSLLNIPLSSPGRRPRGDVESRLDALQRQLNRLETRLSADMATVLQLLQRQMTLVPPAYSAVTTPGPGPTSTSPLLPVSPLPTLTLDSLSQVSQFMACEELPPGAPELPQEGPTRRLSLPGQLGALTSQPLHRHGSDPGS

[30] = target: D(2) dopamine receptor (Homo sapiens) (UniProt P14416); experiment: Inhibition of human dopamine D2S receptor at 10 uM relative to control; summary of the method: as §1
D(2) dopamine receptor (Homo sapiens), sequence (P14416 whole entry): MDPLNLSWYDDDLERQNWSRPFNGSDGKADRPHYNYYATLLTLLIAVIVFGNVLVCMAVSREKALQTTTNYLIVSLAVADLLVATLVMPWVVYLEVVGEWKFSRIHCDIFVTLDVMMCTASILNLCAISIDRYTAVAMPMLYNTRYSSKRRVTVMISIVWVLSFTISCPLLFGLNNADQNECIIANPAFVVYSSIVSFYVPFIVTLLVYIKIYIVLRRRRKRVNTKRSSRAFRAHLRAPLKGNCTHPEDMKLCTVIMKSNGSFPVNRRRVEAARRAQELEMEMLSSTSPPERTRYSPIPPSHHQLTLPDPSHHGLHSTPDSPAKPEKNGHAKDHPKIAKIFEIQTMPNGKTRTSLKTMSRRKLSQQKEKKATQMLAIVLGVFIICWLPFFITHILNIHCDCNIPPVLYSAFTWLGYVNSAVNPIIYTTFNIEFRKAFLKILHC

[31] = target: Adrenergic receptor alpha-1 (Rattus norvegicus) (UniProt P15823+P23944+P43140); experiment: Inhibition of rat alpha-1 adrenergic receptor at 10 uM relative to control; summary of the method: as §1
[32] = Oral bioavailability in rat at 5 mg/kg; assay type: ADME, organism-based; conditions: in vivo; summary of the method: as §2
[33] = target: Acetylcholinesterase (Homo sapiens) (UniProt P22303); experiment: Inhibition of human acetylcholinesterase at 10 uM relative to control
[34] = system: Rattus norvegicus; experiment: Toxicity in rat assessed as increase in blood pressure at 3 mg/kg, iv administered as infusion for 5 mins; assay type: organism-based; conditions: in vivo
Summary of the method: (§5)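 Rats were dosed at 3 mg/Kg. QT interval on ECG, mean blood pressure (% change) and plasma concentration were measured. Values are means of 2-4 experiments.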

[35] = target: Androgen receptor (Rattus norvegicus) (UniProt P15207); experiment: Inhibition of rat testosterone receptor at 10 uM relative to control; summary of the method: as §1
[36] = target: 5-hydroxytryptamine receptor 1B (Rattus norvegicus) (UniProt P28564); experiment: Inhibition of rat 5HT-1B receptor at 10 uM relative to control; summary of the method: as §1
5-hydroxytryptamine receptor 1B (Rattus norvegicus), sequence (P28564 whole entry): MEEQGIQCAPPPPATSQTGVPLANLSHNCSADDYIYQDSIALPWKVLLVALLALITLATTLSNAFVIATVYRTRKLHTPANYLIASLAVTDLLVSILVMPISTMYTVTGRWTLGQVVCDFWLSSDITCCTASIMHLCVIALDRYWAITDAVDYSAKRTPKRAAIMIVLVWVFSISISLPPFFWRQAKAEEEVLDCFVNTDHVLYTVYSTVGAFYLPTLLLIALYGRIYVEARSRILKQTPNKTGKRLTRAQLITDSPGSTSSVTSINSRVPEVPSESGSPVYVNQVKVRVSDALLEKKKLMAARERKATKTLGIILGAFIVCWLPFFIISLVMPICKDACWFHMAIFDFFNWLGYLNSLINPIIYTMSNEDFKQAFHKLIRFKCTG

[37] = target: D(3) dopamine receptor (Homo sapiens) (UniProt P35462); experiment: Inhibition of human dopamine D3 receptor at 10 uM relative to control; summary of the method: as §1
[38] = target: Adrenergic receptor beta (Rattus norvegicus) (UniProt P18090+P10608+P26255); experiment: Inhibition of rat beta adrenergic receptor at 10 uM relative to control; summary of the method: as §1
[39] = Plasma concentration in rat at 3 mg/kg, iv administered as infusion for 5 mins; assay type: ADME, organism-based; summary of the method: as §5

SMILES | inhibition at 10 µM [1] | Cmax [2] | Activity [3] | inhibition [4] | inhibition [5] | inhibition [6] | inhibition [7] | inhibition at 10 µM [8] | clearance [9] | inhibition [10] | inhibition [11] | inhibition [12] | inhibition [13] | inhibition [14] | inhibition [15] | inhibition [16] | inhibition [17] | AUC [18] | inhibition [19] | inhibition [20] | also measured
COc1cccc2c1C(NC[C@]1(c3ccccc3)CC[C@H](O)CC1)=NS2(=O)=O | 0% | 1.7 µM | 19% | 26% | 23% | -6% | 0% | 3% | 27 mL/min/kg | 12% | 8% | 3% | 6% | 29% | 19% | -1% | 17% | 2.7 µM·h | 0% | 14% | EC20 [21]: 600 nM; inhibition [22]: 24%; inhibition [23]: -6%; inhibition at 10 µM [24]: 3%; Vd [25]: 3.2 L/kg; remaining at 10 min, 3 µM [26]: 53%; inhibition [27]: 9%; inhibition [28]: 53%; inhibition at 10 µM [29]: 54%; inhibition [30]: 4%; inhibition [31]: 13%; bioavailability [32]: 34%; inhibition [33]: 53%; Activity [34]: 13%; inhibition [35]: 2%; inhibition [36]: 42%; inhibition [37]: -9%; inhibition [38]: -4%; concentration at 5 min [39]: 153 µM
COc1cccc2c1C(NC[C@]1(c3ccccc3)CC[C@H](NC(=O)OC(C)C)CC1)=NS2(=O)=O | 15% | 0.93 µM | 17% | 25% | 64% | -2% | 3% | 9% | 9.4 mL/min/kg | 10% | 6% | 13% | 10% | 2% | 13% | 4% | 1% | 1.8 µM·h | 31% | 41% | EC20 [21]: <700 nM; inhibition [22]: 15%; inhibition [23]: 2%; inhibition at 10 µM [24]: 10%; Vd [25]: 0.3 L/kg; remaining at 10 min, 3 µM [26]: < 1%; inhibition [27]: 29%; inhibition [28]: 15%; inhibition at 10 µM [29]: 68%; inhibition [30]: -2%; inhibition [31]: -6%; bioavailability [32]: 7.2%; inhibition [33]: 55%; Activity [34]: 44%; inhibition [35]: 20%; inhibition [36]: 23%; inhibition [37]: 11%; inhibition [38]: 0%; concentration at 5 min [39]: 38 µM
